Results reported in ChEMBL document CHEMBL1687916, “Non-nucleoside inhibitors of human adenosine kinase: synthesis, molecular modeling, and biological studies” (J Med Chem, 2011).

target: Adenosine kinase (Homo sapiens, UniProt P55263); assay: Inhibition of human adenosine kinase; conditions: not given
Sequence (P55263 whole entry): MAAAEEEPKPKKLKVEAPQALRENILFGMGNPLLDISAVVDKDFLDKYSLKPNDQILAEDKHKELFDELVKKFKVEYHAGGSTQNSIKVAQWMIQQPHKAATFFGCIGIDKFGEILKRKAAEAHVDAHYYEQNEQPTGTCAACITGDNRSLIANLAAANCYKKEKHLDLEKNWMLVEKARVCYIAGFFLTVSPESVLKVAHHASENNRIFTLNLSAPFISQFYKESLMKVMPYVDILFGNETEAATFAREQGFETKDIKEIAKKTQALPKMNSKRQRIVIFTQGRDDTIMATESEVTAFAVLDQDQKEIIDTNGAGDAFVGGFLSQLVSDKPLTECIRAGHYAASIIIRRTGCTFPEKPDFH

IC50 | Compound
Not Active | CC(=O)OC1=C(c2ccccc2)Oc2ccccc2-n2cccc21
Not Active | CC(=O)OC1=C(c2ccccc2)Sc2ccccc2-n2cccc21

same assay, conditions: read-out: IC50

IC50 | Compound
2.2 µM | CCC1(c2ccc(CSc3ccc(I)cc3)cc2)Sc2ccccc2-n2cccc2C1=O (racemic)
1 µM | CCC1(c2ccc(CSc3ccccc3Cl)cc2)Oc2ccccc2-n2cccc2C1=O (racemic)
2.5 µM | CCC1(c2ccc(CSc3cccc(C(F)(F)F)c3)cc2)Oc2ccccc2-n2cccc2C1=O (racemic)
10 µM | CCC1(c2ccc(CSc3ccc(C#C[Si](C)(C)C)cc3)cc2)Oc2ccccc2-n2cccc2C1=O (racemic)
15 µM | C#Cc1ccc(SCc2ccc(C3(CC)Oc4ccccc4-n4cccc4C3=O)cc2)cc1 (racemic)
22.5 µM | CCC1(c2ccc(CSc3ccc(Cl)cc3Cl)cc2)Oc2ccccc2-n2cccc2C1=O (racemic)
10 µM | CCC1(c2ccc(CSc3ccc(F)cc3F)cc2)Oc2ccccc2-n2cccc2C1=O (racemic)
2.5 µM | CCC1(c2ccc(CSc3ccc(F)cc3Cl)cc2)Oc2ccccc2-n2cccc2C1=O (racemic)
2 µM | CCC1(c2ccc(CSc3ccc(I)cc3Cl)cc2)Oc2ccccc2-n2cccc2C1=O (racemic)
8 µM | CCC1(c2ccc(CSc3c(F)c(F)cc(F)c3F)cc2)Oc2ccccc2-n2cccc2C1=O (racemic)
4.5 µM | CCC1(c2ccc(CSc3ccccn3)cc2)Oc2ccccc2-n2cccc2C1=O (racemic)
150 µM | CCC1(c2ccc(COc3cccc(CCN4CCCC4)c3)cc2)Oc2ccccc2-n2cccc2C1=O (racemic)
4.4 µM | O=C1c2cccn2-c2ccccc2OC1c1ccc(CSc2ccccc2Cl)cc1 (racemic)
9 µM | O=C1c2cccn2-c2ccccc2OC1c1ccc(CSc2cccc(C(F)(F)F)c2)cc1 (racemic)
5 µM | CCC1(c2ccc(CSc3ccccc3Cl)cc2)Sc2ccccc2-n2cccc2C1=O (racemic)
100 µM | O=C1c2cccn2-c2ccccc2OC1c1ccccc1 (racemic)

The remaining lines, values behind:

Compound | IC50
CCC1(c2cccc(C)c2)Oc2ccccc2-n2cccc2C1=O (racemic) | 150 µM
CCC1(c2ccc(CSc3cccc(OC)c3)cc2)Oc2ccccc2-n2cccc2C1=O (racemic) | 12.5 µM
CN(C)c1ccc2n1-c1ccccc1SC(c1ccccc1)C2=O (racemic) | > 1000 µM
CCC1(c2ccc(CSc3ccccc3F)cc2)Oc2ccccc2-n2cccc2C1=O (racemic) | 4.5 µM
CCC1(c2ccc(CSc3cccc(C)c3)cc2)Oc2ccccc2-n2cccc2C1=O (racemic) | 21.4 µM
CCC1(c2ccc(CSc3cccc(F)c3)cc2)Oc2ccccc2-n2cccc2C1=O (racemic) | 4 µM
CCC1(c2ccc(CSc3cccc(Cl)c3)cc2)Oc2ccccc2-n2cccc2C1=O (racemic) | 3.5 µM
CCC1(c2ccc(CSc3cccc(OC(F)(F)F)c3)cc2)Oc2ccccc2-n2cccc2C1=O (racemic) | 3.2 µM
CCC1(c2ccc(CSc3ccc(F)cc3)cc2)Oc2ccccc2-n2cccc2C1=O (racemic) | 1 µM
CCC1(c2ccc(CSc3ccc(Br)cc3)cc2)Oc2ccccc2-n2cccc2C1=O (racemic) | 2 µM
CCC1(c2ccc(CSc3ccc(I)cc3)cc2)Oc2ccccc2-n2cccc2C1=O (racemic) | 2.5 µM
CCC1(c2ccc(CSc3ccc([N+](=O)[O-])cc3)cc2)Oc2ccccc2-n2cccc2C1=O (racemic) | 6.2 µM
CCC1(c2ccc(CSc3ccc(OC(F)(F)F)cc3)cc2)Oc2ccccc2-n2cccc2C1=O (racemic) | 6.7 µM
CCC1(c2ccc(CSc3ccc(OC)cc3)cc2)Oc2ccccc2-n2cccc2C1=O (racemic) | 14 µM
CCC1(c2ccc(CSc3c(C)cccc3Cl)cc2)Oc2ccccc2-n2cccc2C1=O (racemic) | 3 µM
CCC1(c2ccc(CSc3c(Cl)cccc3Cl)cc2)Oc2ccccc2-n2cccc2C1=O (racemic) | 20 µM
CCC1(c2ccc(CSc3cccc(Cl)c3Cl)cc2)Oc2ccccc2-n2cccc2C1=O (racemic) | 3 µM

Compound | IC50
CCC1(c2ccc(CSc3cc(Cl)ccc3Cl)cc2)Oc2ccccc2-n2cccc2C1=O (racemic) | 14 µM
CCC1(c2ccc(CSc3ccc(Cl)c(Cl)c3)cc2)Oc2ccccc2-n2cccc2C1=O (racemic) | 10 µM
CCC1(c2ccc(CSc3ccc(F)c(Cl)c3)cc2)Oc2ccccc2-n2cccc2C1=O (racemic) | 11 µM
CCC1(c2ccc(CSc3cc(OC)ccc3OC)cc2)Oc2ccccc2-n2cccc2C1=O (racemic) | 35 µM
CCC1(c2ccc(CSc3ncc[nH]3)cc2)Oc2ccccc2-n2cccc2C1=O (racemic) | 3.5 µM
CCC1(c2ccc(CSc3cnccn3)cc2)Oc2ccccc2-n2cccc2C1=O (racemic) | 7 µM
CCC1(c2ccc(CSc3ncccn3)cc2)Oc2ccccc2-n2cccc2C1=O (racemic) | 7 µM
CCC1(c2ccc(COc3ccc(I)cc3Cl)cc2)Oc2ccccc2-n2cccc2C1=O (racemic) | 1.2 µM
CCC1(c2ccc(COc3cccc(CCO)c3)cc2)Oc2ccccc2-n2cccc2C1=O (racemic) | 8 µM
CCN(CC)CCc1cccc(OCc2ccc(C3(CC)Oc4ccccc4-n4cccc4C3=O)cc2)c1 (racemic) | 200 µM
O=C1c2cccn2-c2ccccc2OC1c1ccc(CSc2ccccc2)cc1 (racemic) | 4 µM
CCC1(c2ccc(CSc3ccc(C#C[Si](C)(C)C)cc3)cc2)Sc2ccccc2-n2cccc2C1=O (racemic) | 2 µM
O=C1c2cccn2-c2ccccc2SC1c1ccccc1 (racemic) | 130 µM
CCC1(c2ccccc2)Oc2ccccc2-n2cccc2C1=O (racemic) | 85 µM
CCC1(c2ccc(C)cc2)Oc2ccccc2-n2cccc2C1=O (racemic) | 80 µM
CCC1(c2ccc(CSc3c(Cl)cccc3Cl)cc2)Oc2ccccc2-n2cccc2C1=O (single isomer, unassigned; (+)) | 7.5 µM
CCC1(c2ccc(CSc3c(Cl)cccc3Cl)cc2)Oc2ccccc2-n2cccc2C1=O (single isomer, unassigned; (-)) | 40 µM

target: T1, Adenosine deaminase (Bos taurus) (UniProt P56658); assay: Inhibition of bovine ADA at 100 uM by spectrophotometric analysis; conditions: not given
T1 sequence (whole entry): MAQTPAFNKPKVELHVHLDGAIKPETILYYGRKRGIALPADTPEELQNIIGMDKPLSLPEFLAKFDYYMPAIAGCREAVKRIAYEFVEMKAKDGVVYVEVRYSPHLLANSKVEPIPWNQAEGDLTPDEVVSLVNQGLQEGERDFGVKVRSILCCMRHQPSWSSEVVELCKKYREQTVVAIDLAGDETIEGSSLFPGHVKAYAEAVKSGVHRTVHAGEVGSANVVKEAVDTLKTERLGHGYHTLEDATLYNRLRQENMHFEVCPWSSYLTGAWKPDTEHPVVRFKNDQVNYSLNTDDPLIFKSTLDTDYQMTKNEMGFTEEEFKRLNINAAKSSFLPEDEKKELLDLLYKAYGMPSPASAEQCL
Summary of the method: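 Adenosine deaminase assayed at 30 C with 50 μM Ado, 50 mM potassium phosphate pH 7.2 and 0.3 nM enzyme. Deamination was followed as A262 change over 2 min. Compound tested at 100 μM, with DMSO at most 4% final and a substrate-free blank. Percent inhibition from two determinations in triplicate.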

inhibition | Compound
6.5% | CCC1(c2ccc(CSc3ccccc3Cl)cc2)Oc2ccccc2-n2cccc2C1=O (racemic)
2.7% | CCC1(c2ccc(CSc3cccc(C(F)(F)F)c3)cc2)Oc2ccccc2-n2cccc2C1=O (racemic)
13% | CCC1(c2ccc(CSc3ccc(F)cc3)cc2)Oc2ccccc2-n2cccc2C1=O (racemic)
16% | C#Cc1ccc(SCc2ccc(C3(CC)Oc4ccccc4-n4cccc4C3=O)cc2)cc1 (racemic)

system: NIH3T3; assay: Cytotoxicity against mouse 3T3 cells by phenyltetrazolium bromide assay; type: functional, cell-based; conditions: not given
Summary of the method: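 Murine 3T3 fibroblasts; proliferation measured by MTT assay, with IC50 reported. Each value is the mean of three determinations; Student's t test, p < 0.05.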

Compound | IC50
CCC1(c2ccc(CSc3ccccc3Cl)cc2)Oc2ccccc2-n2cccc2C1=O (racemic) | 97.8 µM
CCC1(c2ccc(CSc3cccc(C(F)(F)F)c3)cc2)Oc2ccccc2-n2cccc2C1=O (racemic) | 44.6 µM
CCC1(c2ccc(CSc3ccc(Br)cc3)cc2)Oc2ccccc2-n2cccc2C1=O (racemic) | 47.6 µM
CCC1(c2ccc(CSc3ccc(I)cc3)cc2)Oc2ccccc2-n2cccc2C1=O (racemic) | 43.5 µM
